Source: PubChem BioAssay
This is a sample that favours compounds with a hit; in the whole collection about 4.6% have one here.
TAAR1 antag: antagonists of human TAAR1 | Q96RJ0 | CHO RD-HGA16 TAAR1, Fluo-8 calcium fluorescence, antagonist | inhibition, % at 3 µM | hit rate 1.5% among 360,000 | AID 624466;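 active means inhibition above a per-plate cutoff, the mean inhibition of test compounds on that plate plus 3 SD, cut at about 49% in these data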;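 further: 0% = DMSO plus EC80 beta-PEA response and 100% = DMSO alone without agonist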
Target sequence (Q96RJ0 whole entry, looked up): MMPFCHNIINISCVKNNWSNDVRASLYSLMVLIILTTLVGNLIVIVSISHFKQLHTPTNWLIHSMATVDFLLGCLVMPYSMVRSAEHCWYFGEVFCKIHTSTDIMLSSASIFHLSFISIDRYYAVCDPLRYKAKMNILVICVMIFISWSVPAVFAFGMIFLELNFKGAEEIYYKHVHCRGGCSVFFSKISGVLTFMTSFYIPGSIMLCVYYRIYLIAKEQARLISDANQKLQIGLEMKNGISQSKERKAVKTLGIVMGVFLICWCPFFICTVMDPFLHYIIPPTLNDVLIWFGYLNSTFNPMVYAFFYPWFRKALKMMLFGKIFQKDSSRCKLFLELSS
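System: RD-HGA16 CHO cells with stable hTAAR1 and Gα16 | Probe or stimulus: EC80 β-phenethylamine stimulus | Dosing: 3 µM, single point | Times: Dye loading 75 min at 37 °C, then 30 min room temperature | Measured by: Fluo-8 calcium-sensitive fluorescence | Read-out basis: % inhibition of agonist calcium response | Replicates: n of 1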
OX1R antag-1: antagonists of human orexin 1 receptor. CHO/OX1R cells, Fluo-8 calcium fluorescence, orexin A. AID 434989. inhibition, % at 5 µM. O43613. hit rate 0.43% among 330,000;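 active means inhibition above its plate's threshold, mean inhibition of all tested compounds on the plate plus 3 SD, cut at about 37% in these data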;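 further: 0% = orexin A challenge wells and 100% = SB-334867-A antagonist wells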
Target sequence (O43613 whole entry, looked up): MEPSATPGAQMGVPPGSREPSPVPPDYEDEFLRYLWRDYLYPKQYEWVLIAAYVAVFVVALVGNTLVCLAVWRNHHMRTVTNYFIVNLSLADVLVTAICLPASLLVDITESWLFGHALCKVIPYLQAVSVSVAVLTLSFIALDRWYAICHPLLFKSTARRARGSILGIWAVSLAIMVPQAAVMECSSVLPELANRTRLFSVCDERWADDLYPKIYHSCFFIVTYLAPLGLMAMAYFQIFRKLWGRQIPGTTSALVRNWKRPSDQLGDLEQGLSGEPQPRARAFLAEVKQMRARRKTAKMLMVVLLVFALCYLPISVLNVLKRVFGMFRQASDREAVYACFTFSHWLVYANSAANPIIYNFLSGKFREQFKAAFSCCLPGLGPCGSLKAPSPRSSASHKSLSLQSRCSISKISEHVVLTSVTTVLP
TAAR1 agonist: human TAAR1 agonism; Q96RJ0; CHO RD-HGA16 TAAR1, Fluo-8 calcium fluorescence; vehicle wells 0%, saturating PEA agonist 100%; activation, % at 3 µM; hit rate 0.99% among 360,000;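 active means activation above the mean activation of all test compounds in the run plus 3 SD, cut at about 38% in these data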
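Repeats: no replicates (n 1) | Material: CHO-derived RD-HGA16 cells with stable Gα16 and human TAAR1 | Technique: Kinetic Fluo-8 calcium fluorescence | Schedule: 17-24 h seeding, 75 min 37 °C dye, 30 min RT | Evaluation: % activation from peak over basal fluorescence ratio, DMSO-to-PEA scaled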
CHO parental Ca: signal in parental CHO cells, OX1R antagonist counter-screen | hit rate 0.63% among 330,000 | inhibition, % at 5.6 µM | parental CHO-K1, ATP-induced calcium, Fluo-8 fluorescence | AID 463079;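 active means inhibition above that plate's mean sample inhibition plus 3 SD, cut at about 26% in these data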;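 further: 0% = ATP-challenged DMSO wells and 100% = DMSO wells without ATP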
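Test system: untransfected parental CHO cell line; also added: ATP stimulus; dosing: 5.6 µM, single dose; signal: calcium-sensitive Fluo-8 fluorescence; measure: percent inhibition of ATP-evoked calcium rise, normalized to controls; benchmarks: low control ATP plus DMSO, high control DMSO only; replication: one well per compound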
OX1R antag-2: blocks the human orexin 1 receptor | hit rate 1.8% among 330,000 | OX1R-expressing cells, FRET antagonist read-out | inhibition, % at 6.6 µM | O43613; in the data active means inhibition mostly above about 38%, no sharp cut-off; inactive means mostly below about 40%;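 further: 0% = agonist challenge alone and 100% = reference antagonist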
GPR7 antag: blocks human GPR7 receptor signaling | P48145 | GPR7-expressing cells, fluorescence antagonist assay | inhibition, % at 4.4 µM | hit rate 1.1% among 290,000; in the data active means inhibition above about 16%, passing the limit was not always enough;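 further: cells stimulated with the agonist NPW; 0% = agonist with vehicle and 100% = vehicle without agonist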
TAAR1 ag confirm: confirmation of human TAAR1 agonists. shares compounds with TAAR1 agonist. AID 651783. CHO RD-HGA16 TAAR1, Fluo-8 calcium fluorescence; scaled: DMSO 0%, maximal phenethylamine 100%. hit rate 82% among 2,400. activation, % at 3 µM;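 active means activation above a cutoff set at the run's mean compound activation plus 3 SD, cut at about 39% in these data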
Ga16 nonsel ag: nonselective agonist in parental cells, TAAR1 agonist counter-screen | shares compounds with TAAR1 agonist | activation, % at 3 µM | CHO-Ga16 parental, Fluo-8 calcium fluorescence; normalized to maximal ATP response, DMSO zero | hit rate 50% among 2,400;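 active means activation above the run cutoff, the mean activation over all tested wells plus 3 SD, cut at about 12% in these data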;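 further: 0% = DMSO wells and 100% = maximal ATP response on the peak over basal ratio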
TAAR1 desens: human TAAR1 agonist that also desensitizes the receptor | shares compounds with TAAR1 agonist | CHO RD-HGA16 hTAAR1, Fluo-8 calcium, beta-PEA response inhibition | inhibition, % at 3 µM | hit rate 46% among 2,400 | AID 651951;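 active means inhibition above the run cutoff, the mean inhibition of all test compounds plus 3 SD, cut at about 49% in these data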;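 further: beta-PEA stimulus applied at its EC80; loss of beta-PEA calcium signal after compound pretreatment read as receptor desensitization; 0% = DMSO with beta-PEA at EC80 and 100% = DMSO alone without agonist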
Ga16 nonsel ant: nonselective Ga16 antagonism, counter-screen. inhibition, % at 3 µM. shares compounds with TAAR1 agonist. CHO-Ga16 ATP-induced calcium, Fluo-8 fluorescence. hit rate 39% among 2,400. AID 651952;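 active means inhibition above the plate's mean compound inhibition plus 3 SD, computed per plate, cut at about 22% in these data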;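 further: 0% = EC80 ATP with DMSO and 100% = DMSO wells without ATP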
* hit, by the source's call; / = no result given.

SMILES	TAAR1 antag	OX1R antag-1	TAAR1 agonist	CHO parental Ca	OX1R antag-2	GPR7 antag	TAAR1 ag confirm	Ga16 nonsel ag	TAAR1 desens	Ga16 nonsel ant
CCOC(=O)c1cc(C)n(CCc2ccccc2)c1C	20	-20	51*	-24	13	18	64*	6	47	9
O=C(NCCc1ccccc1)c1ccc2c(c1)OCCCO2	-1	-12	46*	2	35	-4	60*	0	11	2
CC(C)c1ccc(N2C(=O)[C@@H]3Cc4ccccc4CN3C2=O)cc1	82*	-3	84*	45*	13	9	77*	46*	64*	47*
O=C(NCCc1ccccc1)C(=O)NCC1OCCCN1S(=O)(=O)c1cccs1 (stereo not drawn)	41	-7	68*	-22	24	-17	97*	16*	74*	11
CC(C)OC(=O)CN1C(=O)S/C(=C/c2ccc(N3CCCCC3)o2)C1=O	65*	-22	63*	-12	2	3	53*	55*	59*	64*
CC(=O)Nc1nnc(-c2ccc3c(c2)CCCC3)o1	15	-21	-1	-5	7	-4	/	/	/	/
COc1cccc(NC(=O)Cc2nc(-c3ccccc3)sc2-c2ccc(C)cc2)c1	4	-20	5	-16	21	2	/	/	/	/
CCOc1ccc(-c2cc(C(=O)N/N=C(\C)c3cccnc3)c3ccccc3n2)c(OCC)c1	-30	/	1	/	/	-21	/	/	/	/
CN(CCc1ccccc1)C(=O)c1[nH]c(C(F)(F)F)nc1-c1ccccc1	6	/	70*	/	/	/	77*	6	32	4
COc1cc(C(=O)NCCNc2nc3c(C)cccc3cc2C#N)cc(OC)c1OC	-16	/	2	/	/	/	/	/	/	/
CCC(CC)C(=O)N(C)c1c(C)nc2c(OCc3ccc(Cl)cc3Cl)cccn12	-26	/	2	/	/	/	/	/	/	/
CCCCN(C(=O)c1ccccc1Cl)C(CC(C)C)c1nc2ccccc2[nH]1 (stereo not drawn)	1	/	-1	/	/	/	/	/	/	/
CC(Cc1ccc(Cl)cc1)N1CCC(n2nccc2NC(=O)C2CCCC2)CC1 (stereo not drawn)	-8	-32	8	-34	14	5	/	/	/	/
CCN=C1NC(c2ccc(C(F)(F)F)cc2)C(C(=O)OC)=C(C)N1Cc1cccc(C(F)(F)F)c1 (stereo not drawn)	45	/	46*	/	/	/	53*	28*	45	45*
CC(C)(C)c1ccc(S(=O)(=O)NC(=O)C2(C)CCN2C(=O)c2cccc3ccccc23)cc1 (stereo not drawn)	-15	/	46*	/	/	/	66*	14*	12	4
COc1ccccc1N1CCN(C(=O)c2cccc3c(=O)c(C)c(-c4ccccc4)oc23)CC1	60*	0	70*	-8	18	-6	69*	37*	48	33*
Cc1ccc(C(C2=C(O)CC(C)(C)CC2=O)C2C(=O)CC(C)(C)CC2=O)s1 (stereo not drawn)	-11	-7	35	-25	16	-13	/	/	/	/
Cc1nn(CC(=O)N/N=C/c2cccs2)c(C)c1[N+](=O)[O-]	38	-9	57*	-5	13	-19	80*	6	72*	4
COc1ccc(NC(=O)CN(C)CC(=O)N2CC(=O)Nc3ccccc32)cc1	2	-12	-1	-12	1	/	/	/	/	/
CCCC[C@@H]1CNCCN1CCc1cccc2ccccc12	75*	-27	66*	-10	3	/	70*	6	87*	17
CN1CCN(S(=O)(=O)c2cccc(C(=O)N3CCN(c4ccccc4F)CC3)c2)CC1	17	-16	4	-13	10	/	/	/	/	/
NC(c1ccccc1)c1csc(NC(=O)Nc2cccc(Cl)c2)n1 (stereo not drawn)	29	/	64*	/	/	/	74*	22*	57*	36*
O=C(Nc1ccccc1)Nc1ccc(Oc2cccnc2)nc1	-18	2	67*	-4	13	-3	90*	12*	80*	20
COc1ccccc1CNc1nc(Nc2ccc(C)cc2C)c2sccc2n1	29	/	3	/	/	/	/	/	/	/
Cc1cc(Nc2ccccc2)nc(NCc2ccccc2)n1	31	-2	56*	15	32	37*	76*	36*	53*	37*
SMILES	TAAR1 antag	OX1R antag-1	TAAR1 agonist	CHO parental Ca	OX1R antag-2	GPR7 antag	TAAR1 ag confirm	Ga16 nonsel ag	TAAR1 desens	Ga16 nonsel ant
CCOC(=O)C1CCCN(S(=O)(=O)c2cccc3nsnc23)C1 (stereo not drawn)	1	-13	-2	-16	27	-9	/	/	/	/
COC(=O)[C@]12C[C@H](CC(=O)NCc3ccc(OC)c(OC)c3)C(=O)N(CCC3=CCCCC3)C1=C[C@H](C(C)(C)C)O[C@@H]2C	-19	/	0	/	/	/	/	/	/	/
COc1cc(/C=N/NC(=O)Nc2cccc3nsnc23)cc(OC)c1OC	10	/	6	/	/	3	/	/	/	/
C[C@H](O)[C@@H]1CN2CCc3c([nH]c4c(-c5ccccc5)cccc34)[C@@H]2C[C@@H]1N(C)C(=S)NCCc1ccccc1	61*	/	85*	/	/	/	37	0	3	14
O=C1C/C(=C/NCc2ccccc2)C(=O)N1	-8	-12	7	-9	7	8	/	/	/	/
O=S(=O)(NCc1ccncc1)c1ccc(F)c(F)c1	4	/	7	/	/	/	/	/	/	/
COc1ccc(/C=C/C(=O)NC(=S)NNC(=O)c2c(-c3ccccc3)noc2C)cc1	49*	-7	93*	-4	-1	-6	68*	66*	52*	52*
Cc1ccc(-c2nc3ccccc3s2)cc1S(=O)(=O)N1CCOCC1	4	-20	11	-4	15	-4	/	/	/	/
Cc1ccccc1C(=O)N[C@H](C(=O)N1CCC[C@H]1C(=O)NCCc1ccccc1Cl)C(C)C	71*	/	57*	/	/	/	91*	-1	95*	10
CN(C)c1ccc(C=C2SC(=S)NC2=O)cc1	57*	/	69*	/	/	/	57*	85*	69*	78*
C[C@@H]1CN(c2ccc(N3CCNC[C@H]3C)cc2C#N)C[C@H](C)O1	-4	/	3	/	/	/	/	/	/	/
